Screening results (PubChem)
TAAR1 ag: human TAAR1 agonists, primary screen, Fluo-8 calcium fluorescence, CHO RD-HGA16 cells; actives 0.99% (n = 360,000); activation, % at 3 µM; AID 624467, 2012; vehicle wells 0%, saturating PEA agonist 100%; Trace amine-associated receptor 1 (Homo sapiens), Q96RJ0;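 active means activation above the mean activation of all test compounds in the run plus 3 SD, cut at about 38% in these data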
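test system = CHO RD-HGA16 cells carrying human TAAR1 plus Gα16 | schedule = 17-24 h seeding, 75 min 37 °C dye, 30 min RT | compound dosing = 3 µM single concentration | control set = DMSO and PEA EC100 | replicates = n 1 | signal = Fluo-8 fluorescence, 5 s baseline then 140 s kinetic read | measure = percent activation vs PEA EC100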
MC4R antagonist: MC4R antagonists of cAMP signaling, primary screen, cell-based, TR-FRET, antagonist arm of biased-ligand search; Melanocortin receptor 4 (Homo sapiens), P32245; MC4R-expressing cells, MTII-stimulated cAMP, LANCE TR-FRET; inhibition, % at 6.5 µM; actives 0.48% (n = 360,000); AID 540295, 2011;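 active means inhibition above its plate's cutoff, the mean of tested wells on that plate plus 3 SD, cut at about 29% in these data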;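 further: 0% = Melanotan II alone and 100% = Melanotan II plus saturating MCL0020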
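Material: human MC4R-expressing U2OS cells. Probe or stimulus: Melanotan II challenge. Dosing: 6.5 µM single dose. Times: 30-min compound, 1-h challenge, 1-h detection, room temperature. Technique: TR-FRET with Eu-cAMP and labeled anti-cAMP, 671 nm. Replication: singlicate.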
Beta2AR agonist: beta2AR agonists driving receptor internalization, primary screen, cell-based, FAP fluorogen, flow cytometry; Beta-2 adrenergic receptor (Homo sapiens), P07550; Am2.2-beta2AR cells; response, % (no concentration beside the values); actives 0.43% (n = 340,000); AID 504454, 2011;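 active means response above a set limit, near 3 SD of response in nonfluorescent compounds, cut at about 42% in these data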
HTR2A ag: mouse Htr2a agonists via beta-arrestin recruitment, primary screen, cell-based, luminescence; 5-hydroxytryptamine receptor 2A (Mus musculus), P35363; CHO-K1 mHTR2A beta-arrestin complementation; percent of 30 µM serotonin response; activation, % at 7.6 µM; actives 0.66% (n = 360,000); AID 624169, 2012;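 active means activation above a run cutoff, the mean activation of all tested compounds plus 3 SD, cut at about 14% in these data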;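 further: 0% = plate median of compound wells and 100% = 30 µM serotonin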
Target sequence (P35363 whole entry, looked up): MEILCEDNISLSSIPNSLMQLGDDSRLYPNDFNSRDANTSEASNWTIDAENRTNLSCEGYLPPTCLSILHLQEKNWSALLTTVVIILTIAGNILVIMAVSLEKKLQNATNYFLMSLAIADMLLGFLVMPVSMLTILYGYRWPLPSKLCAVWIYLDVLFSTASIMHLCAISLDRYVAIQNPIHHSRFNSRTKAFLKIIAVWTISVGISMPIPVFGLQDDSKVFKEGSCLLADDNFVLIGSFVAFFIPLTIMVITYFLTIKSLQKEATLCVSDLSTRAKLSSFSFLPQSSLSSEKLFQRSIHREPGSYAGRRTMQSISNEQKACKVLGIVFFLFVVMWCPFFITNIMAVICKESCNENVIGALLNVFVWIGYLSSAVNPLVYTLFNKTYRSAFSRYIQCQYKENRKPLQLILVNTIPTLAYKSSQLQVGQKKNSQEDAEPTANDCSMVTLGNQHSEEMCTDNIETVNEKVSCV
TAAR1 antag: human TAAR1 antagonists, primary screen, Fluo-8 calcium fluorescence, CHO RD-HGA16 cells; Trace amine-associated receptor 1 (Homo sapiens), Q96RJ0; actives 1.5% (n = 360,000); antagonist; inhibition, % at 3 µM;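 active means inhibition above a per-plate cutoff, the mean inhibition of test compounds on that plate plus 3 SD, cut at about 49% in these data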;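 further: 0% = DMSO plus EC80 beta-PEA response and 100% = DMSO alone without agonist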
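System: RD-HGA16 CHO cells with stable hTAAR1 and Gα16 | Probe or stimulus: EC80 β-phenethylamine stimulus | Dosing: 3 µM, single point | Times: Dye loading 75 min at 37 °C, then 30 min room temperature | Measured by: Fluo-8 calcium-sensitive fluorescence | Read-out basis: % inhibition of agonist calcium response | Replicates: n of 1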
MC4R ag barr: MC4R agonists recruiting beta-arrestin, primary screen, cell-based, luminescence, agonist arm of biased-ligand search; Melanocortin receptor 4 (Homo sapiens), P32245; U2OS MC4R beta-arrestin complementation; percent of melanotan II response, DMSO zero; activation, % at 8.9 µM; actives 0.98% (n = 360,000); AID 540308, 2011;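 active means activation above a per-plate cutoff, the mean activation of sample wells on that plate plus 3 SD, cut at about 8% in these data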
MOR ag counter: OPRM1 agonists via beta-arrestin recruitment, confirmation, counter-screen for mouse HTR2A agonist project, cell-based, luminescence, single concentration. shares compounds with HTR2A ag. U2OS OPRM1 beta-arrestin PathHunter; DMSO 0%, DAMGO 9.3 µM 100%. activation, % at 9.3 µM. actives 5.3% (n = 2,300);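 active means mean activation above the mean of DMSO-only wells plus 3 SD, cut at about 0.5% in these data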
HTR2A ag conf: mouse HTR2A agonists, beta-arrestin recruitment, confirmation, cell-based, luminescence, CHO-K1 PathHunter, triplicate; activation, % at 7.6 µM; AID 624381, 2012; shares compounds with HTR2A ag; DMSO 0%, 30 µM serotonin 100%; actives 19% (n = 2,300);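 active means mean activation across triplicates above the hit threshold derived in the original primary screen, cut at about 15% in these data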
* marks the source's active call; other numbers are inactive results; / = no result given. A selection: hits, their analogues and other compounds. The true share with any hit is near 4.3%.

SMILES	TAAR1 ag	MC4R antagonist	Beta2AR agonist	HTR2A ag	TAAR1 antag	MC4R ag barr	MOR ag counter	HTR2A ag conf
O=C(CS(=O)(=O)c1ccccc1)N1CCCCCC1	7.2	8.3	0.9	21.2*	3.8	0.0	-0.3	-1.4
O=C1NC(=O)/C(=C/c2ccc(-c3cc(C(=O)O)ccc3Cl)o2)S1	4.6	2.7	-3.1	0.3	-6.0	0.2	/	/
COc1cc(-c2nnc(-c3cc(OC)c(OC)c(OC)c3)o2)cc(OC)c1OC	1.8	8.0	10.2	17.4*	10.1	-0.3	0.3	-1.8
Cc1cc(C(=O)NNC(=O)C(C)(C)Oc2ccc(Cl)cc2)c(C)o1	3.3	3.5	-1.1	-2.5	-21.1	0.2	/	/
CC1Cc2ccccc2N1C(=O)COC(=O)c1c2c(nc3ccccc13)CCCCC2 (configuration not stated)	0.8	23.8	22.8	1.3	41.6	3.5	/	/
CCS(=O)(=O)c1ccc(Sc2nncn2C)c([N+](=O)[O-])c1	3.7	-2.4	1.0	14.5*	-7.2	-2.5	0.0	3.9
Cc1ccc([C@H]2C[C@H](O)[C@@H](n3cc(-c4ccc(F)cc4)nn3)CN2C(=O)C2CCCCC2)cc1	1.4	6.2	/	-0.1	-21.3	4.2	/	/
O=C(Nc1ccc(S(=O)(=O)N2CCCCCC2)cc1)c1ccco1	7.4	-2.6	-11.7	14.6*	-13.1	-2.7	-0.6	-2.3
CN=c1scc(-c2ccc(F)cc2)n1/N=C/c1ccc(O)c(O)c1	8.0	-18.0	3.7	16.2*	8.6	-1.1	-0.5	85.2*
Cc1cc(NC(=O)c2cccc(S(=O)(=O)N3CCCCC3)c2)no1	0.4	-4.9	-14.7	17.7*	-21.7	-3.2	-0.5	-1.3
CCC(Sc1nc2ccsc2c(=O)n1CCC(=O)O)C(=O)Nc1ccc(Cl)cc1 (configuration not stated)	0.4	-4.7	/	-0.4	-2.5	-1.4	/	/
O=C(c1ccc(NS(=O)(=O)c2ccccc2)cc1)N1CCCCCC1	4.1	8.4	1.4	17.4*	16.1	-2.4	-0.5	-2.2
N/C(=N\O)c1ccccc1-n1cccc1	-0.4	6.9	7.5	15.0*	-1.4	-2.3	-0.6	-2.7
O=C(NCc1ccc(F)cc1)c1cccc2c1C(=O)c1ccc(N3CCC(Cc4ccccc4)CC3)cc1S2(=O)=O	18.4	7.8	-69.7	-4.2	3.4	-0.8	/	/
C=CCn1c(SCC(=O)NC2CCCCC2)nnc1-c1ccccn1	0.5	6.1	-6.5	14.4*	-9.3	-2.8	-0.7	-1.2
CCOc1ccccc1N1CCN(C(=O)c2c(Cl)cnn2C)CC1	1.3	10.1	10.5	1.8	-8.8	-0.3	/	/
O=C(c1ccc(C(F)(F)F)cc1)N1CCC(=O)N(C(COCc2ccccc2)Cc2ccccc2)CC1 (configuration not stated)	4.9	4.9	-2.1	4.4	32.7	1.0	/	/
O=C(NC(Cc1ccc(O)cc1)C(=O)N=Nc1c(O)[nH]c2ccccc12)c1ccccc1 (configuration not stated)	1.5	-0.2	-20.0	-2.3	-5.3	-1.9	/	/
COc1ccccc1NC(=O)c1ccccc1SCC(=O)N1CCCC1	-0.1	5.5	/	14.5*	2.1	-2.5	-0.6	-3.5
COC(=O)CCCC1=CC2=C(c3ccccc3)C(=O)C(C)(OC(=O)C3CCCC3)C(=O)C2=CN1CCN1CCOCC1 (configuration not stated)	2.0	-1.0	-7.9	-4.2	-5.1	-1.4	/	/
COCCN(C(=O)COC(=O)c1ccc(Cl)s1)c1c(N)n(Cc2ccccc2)c(=O)[nH]c1=O	1.5	9.4	-7.8	-4.3	-26.4	-2.1	/	/
COCCN(C(=O)COC(=O)C1CCCCC1)c1c(N)n(Cc2ccccc2)c(=O)[nH]c1=O	0.6	5.7	/	16.0*	-9.2	-0.5	-0.6	-4.2
Cc1ccc(S(=O)(=O)CC(=O)Nc2nc(C(C)(C)C)cs2)cc1	-4.6	11.4	-2.5	18.8*	-21.6	4.0	-0.1	-1.4
CCOC(=O)C1(C)CCN1C(=O)c1c(F)cccc1F (configuration not stated)	0.6	-0.7	/	-1.5	-4.2	-1.0	/	/
Cc1ccc(Nc2nc(N)nc(CN3CCN(c4ccccc4)CC3)n2)cc1Cl	12.1	4.1	-1.6	14.8*	12.1	3.4	0.3	69.7*
SMILES	TAAR1 ag	MC4R antagonist	Beta2AR agonist	HTR2A ag	TAAR1 antag	MC4R ag barr	MOR ag counter	HTR2A ag conf
Cc1cc(/C=N/n2c(COc3ccccc3C)nc3ccccc3c2=O)c(O)c([N+](=O)[O-])c1	2.8	5.0	-409.8	2.1	4.3	-2.2	/	/
CCO[C@@H]1OC(C(=O)N2CCN(Cc3ccc4c(c3)OCO4)CC2)=C[C@H](c2ccc(C(F)(F)F)cc2)[C@H]1CCCO	7.3	11.2	-1.1	-2.0	23.8	0.0	/	/
COCCCNC(=O)CN1C(=O)CSc2ncccc21	4.3	2.6	-8.2	18.0*	-12.6	-0.1	-0.5	-4.0
COC(=O)[C@]12C[C@H](CC(=O)NCc3cccc(C(F)(F)F)c3)C(=O)N(Cc3ccccc3)C1=C[C@H](C1CCCC1)O[C@@H]2C	0.1	/	/	/	-17.0	/	/	/
CCC(=O)N1CCCC(C(=O)Nc2nc3ccccc3[nH]2)CC1 (configuration not stated)	1.3	3.6	/	1.9	-4.1	-1.6	/	/
CCCn1c(N)c(C(=O)CSc2nnc(-c3cccs3)n2C2CC2)c(=O)[nH]c1=O	0.1	-0.8	-1.4	28.4*	-7.6	-1.8	-0.7	46.9*
CCOC(=O)CC(=O)CSCC(=O)Nc1ccc(C)cc1	5.5	-4.2	5.5	15.6*	-12.0	1.9	-0.3	0.9
O=C(c1[nH]c(C(F)(F)F)nc1-c1ccccc1)N1CCN(c2cccc(C(F)(F)F)n2)CC1	9.5	/	/	14.4*	-14.1	/	-0.5	3.5
Cc1cc(=O)oc2c(C)c(OC(C)C(=O)NCCCN3CCOCC3)ccc12 (configuration not stated)	1.2	7.2	-4.3	16.3*	-19.0	-1.5	-0.4	-4.3
CC(=O)c1ccc(C(=O)Nc2nnc(-c3ccc(Cl)cc3)o2)cc1	1.4	1.2	-10.6	23.6*	-11.1	-1.6	-0.2	-1.9
